Values after ≈ are worked out from the molar mass of the structure shown.
Assays:
Format in all cases: functional
Staphylococcus aureus [1] = assay: Antibacterial activity against methicillin-susceptible Staphylococcus aureus L2 assessed as inhibition of biofilm formation after 24 hrs by CLSI method
Method in brief: (§1)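 Modified Calgary pin-lid device. Inoculum of 7 log10 CFU/ml was prepared by direct colony suspension from 24-h TSA growth. Biofilm grew on pins for 24 h at 35°C on a rocking table in TSB with 1% glucose and 2% NaCl. Pins were rinsed three times in PBS and exposed 24 h at 35°C to serial antibiotic dilutions. MBIC is the last well without visible growth. Quadruplicate.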

[2] = system: Staphylococcus epidermidis; assay: Antibacterial activity against Staphylococcus epidermidis RP62A after 24 hrs by CLSI method
Enterococcus faecalis [3] = assay: Antibacterial activity against Enterococcus faecalis ATCC 29212 after 24 hrs by CLSI method; settings: ATCC 29212, 24 h
Method in brief: (§2)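 Conventional MIC determined in duplicate following CLSI dilution guidelines, with cultures incubated at 35°C.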

Staphylococcus aureus [4] = assay: Antibacterial activity against methicillin-resistant Staphylococcus aureus L32 assessed as induction of biofilm eradication after 24 hrs by CLSI method
Method in brief: (§3)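 Pin-lid biofilms were grown 24 h at 35°C in TSB with 1% glucose and 2% NaCl (7 log10 CFU/ml start), rinsed in PBS, and exposed 24 h at 35°C to serial antibiotic dilutions. Pin bacteria were dispersed by sonication and vortexing. Counts were plated in duplicate on TSA (detection limit 2.4 CFU/ml) or read as turbidity at 570 nm. Quadruplicate.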

Staphylococcus aureus [5] = assay: Antibacterial activity against methicillin-resistant Staphylococcus aureus L32 after 24 hrs by CLSI method; settings: L32, 24 h; method in brief: as §2
[6] = system: Staphylococcus epidermidis; assay: Antibacterial activity against slime-negative Staphylococcus epidermidis M7 assessed as inhibition of biofilm formation after 24 hrs by CLSI method; method in brief: as §1
[7] = system: Staphylococcus epidermidis; assay: Antibacterial activity against Staphylococcus epidermidis RP62A assessed as induction of biofilm eradication after 24 hrs by CLSI method; method in brief: as §3
Staphylococcus aureus [8] = assay: Antibacterial activity against methicillin-susceptible Staphylococcus aureus L2 assessed as induction of biofilm eradication after 24 hrs by CLSI method; method in brief: as §3
Enterococcus faecalis [9] = assay: Antibacterial activity against Enterococcus faecalis ATCC 29212 assessed as inhibition of biofilm formation after 24 hrs by CLSI method; method in brief: as §1
Staphylococcus aureus [10] = assay: Antibacterial activity against methicillin-resistant Staphylococcus aureus L83 after 24 hrs by CLSI method; settings: L83, 24 h; method in brief: as §2
Staphylococcus aureus [11] = assay: Antibacterial activity against Staphylococcus aureus ATCC 35556 after 24 hrs by CLSI method; settings: ATCC 35556, 24 h; method in brief: as §2
[12] = system: Staphylococcus epidermidis; assay: Antibacterial activity against slime-negative Staphylococcus epidermidis M7 assessed as induction of biofilm eradication after 24 hrs by CLSI method; method in brief: as §3
Staphylococcus aureus [13] = assay: Antibacterial activity against methicillin-resistant Staphylococcus aureus by broth microdilution method
[14] = system: Staphylococcus epidermidis; assay: Antibacterial activity against Staphylococcus epidermidis RP62A assessed as inhibition of biofilm formation after 24 hrs by CLSI method; method in brief: as §1
[15] = system: Staphylococcus epidermidis; assay: Antibacterial activity against slime-negative Staphylococcus epidermidis M7 after 24 hrs by CLSI method; settings: M7, 24 h
Staphylococcus aureus [16] = assay: Antibacterial activity against Staphylococcus aureus ATCC 35556 assessed as induction of biofilm eradication after 24 hrs by CLSI method; method in brief: as §3
Staphylococcus aureus [17] = assay: Antibacterial activity against Staphylococcus aureus ATCC 35556 assessed as inhibition of biofilm formation after 24 hrs by CLSI method; method in brief: as §1
Staphylococcus aureus [18] = assay: Antibacterial activity against methicillin-susceptible Staphylococcus aureus L2 after 24 hrs by CLSI method; settings: L2, 24 h; method in brief: as §2
Enterococcus faecalis [19] = assay: Antibacterial activity against Enterococcus faecalis ATCC 29212 assessed as induction of biofilm eradication after 24 hrs by CLSI method; method in brief: as §3
Staphylococcus aureus [20] = assay: Antibacterial activity against methicillin-resistant Staphylococcus aureus L83 assessed as induction of biofilm eradication after 24 hrs by CLSI method; method in brief: as §3
Staphylococcus aureus [21] = assay: Antibacterial activity against methicillin-resistant Staphylococcus aureus L83 assessed as inhibition of biofilm formation after 24 hrs by CLSI method; method in brief: as §1
Staphylococcus aureus [22] = assay: Antibacterial activity against methicillin-resistant Staphylococcus aureus L32 assessed as inhibition of biofilm formation after 24 hrs by CLSI method; method in brief: as §1

| SMILES | MBIC (Staphylococcus aureus [1]) | MBC [2] | MBC (Enterococcus faecalis [3]) | MIC (Enterococcus faecalis [3]) | MBEC (Staphylococcus aureus [4]) | MBC (Staphylococcus aureus [5]) | MBIC [6] | MBEC [7] | MBEC (Staphylococcus aureus [8]) | MBIC (Enterococcus faecalis [9]) | MBC (Staphylococcus aureus [10]) | MBC (Staphylococcus aureus [11]) | MBEC [12] | MBIC [14] | MBEC (Staphylococcus aureus [16]) | MBIC (Staphylococcus aureus [17]) | MBC (Staphylococcus aureus [18]) | MBEC (Enterococcus faecalis [19]) | other results |
| --- | --- | --- | --- | --- | --- | --- | --- | --- | --- | --- | --- | --- | --- | --- | --- | --- | --- | --- | --- |
| CCCCCCCCCCNCCN[C@@]1(C)C[C@H](O[C@H]2[C@H](Oc3c4cc5cc3Oc3ccc(cc3Cl)[C@@H](O)[C@@H](NC(=O)[C@@H](CC(C)C)NC)C(=O)N[C@@H](CC(N)=O)C(=O)N[C@H]5C(=O)N[C@H]3C(=O)N[C@H](C(=O)N[C@H](C(=O)O)c5cc(O)c(CNCP(=O)(O)O)c(O)c5-c5cc3ccc5O)[C@H](O)c3ccc(c(Cl)c3)O4)O[C@H](CO)[C@@H](O)[C@@H]2O)O[C@@H](C)[C@H]1O [TELAVANCIN] | 1 µg/mL | 0.125 µg/mL (≈ 0.0712 µM) | 1 µg/mL (≈ 0.57 µM) | 0.25 µg/mL (≈ 0.142 µM) | 2 µg/mL | 0.125 µg/mL (≈ 0.0712 µM) | 0.5 µg/mL | 1 µg/mL | 1 µg/mL | 1 µg/mL | 0.125 µg/mL (≈ 0.0712 µM) | 0.25 µg/mL (≈ 0.142 µM) | 0.5 µg/mL | 0.5 µg/mL | 0.125 µg/mL | 0.25 µg/mL | 0.125 µg/mL (≈ 0.0712 µM) | 1 µg/mL | MIC [2]: 0.125 µg/mL (≈ 0.0712 µM); MIC (Staphylococcus aureus [5]): 0.03 µg/mL (≈ 0.0171 µM); MIC (Staphylococcus aureus [10]): 0.06 µg/mL (≈ 0.0342 µM); MIC (Staphylococcus aureus [11]): 0.06 µg/mL (≈ 0.0342 µM); MIC (Staphylococcus aureus [13]): 0.06 µg/mL (≈ 0.0342 µM); MBC [15]: 0.125 µg/mL (≈ 0.0712 µM); MIC [15]: 0.125 µg/mL (≈ 0.0712 µM); MIC (Staphylococcus aureus [18]): 0.06 µg/mL (≈ 0.0342 µM) |
| CN[C@H](CC(C)C)C(=O)N[C@H]1C(=O)N[C@@H](CC(N)=O)C(=O)N[C@H]2C(=O)N[C@H]3C(=O)N[C@H](C(=O)N[C@H](C(=O)O)c4cc(O)cc(O)c4-c4cc3ccc4O)[C@H](O)c3ccc(c(Cl)c3)Oc3cc2cc(c3O[C@@H]2O[C@H](CO)[C@@H](O)[C@H](O)[C@H]2O[C@H]2C[C@](C)(N)[C@H](O)[C@H](C)O2)Oc2ccc(cc2Cl)[C@H]1O [VANCOMYCIN] | 16 µg/mL | 2 µg/mL (≈ 1.38 µM) | 16 µg/mL (≈ 11 µM) | 2 µg/mL (≈ 1.38 µM) | >256 µg/mL | 2 µg/mL (≈ 1.38 µM) | 8 µg/mL | 4 µg/mL | >256 µg/mL | 16 µg/mL | 2 µg/mL (≈ 1.38 µM) | 2 µg/mL (≈ 1.38 µM) | 2 µg/mL | 4 µg/mL | >256 µg/mL | 16 µg/mL | 2 µg/mL (≈ 1.38 µM) | >256 µg/mL | MBEC (Staphylococcus aureus [20]): >256 µg/mL; MBIC (Staphylococcus aureus [21]): 4 µg/mL; MBIC (Staphylococcus aureus [22]): 8 µg/mL |

Reference: ChEMBL document CHEMBL1649538 (2009)
